# Laboratory results: ChEMBL document CHEMBL4689842, “EUbOPEN Chemogenomics Library wave 1” (2021)
# Values joined by “and” are separate entries in the source; they are usually repeats but may differ in a detail not shown here. Equal values may be shown once.
# Tested on: Fibroblast
# Assay: Multiplex assay against human fibroblast
# Type: toxicity, cell-based
# Procedure, shortened: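 Live cells were stained at seeding with Hoechst33342, BioTracker Green Microtubule Cytoskeleton Dye, MitoTracker Red and Annexin V Alexa Fluor 680. Following compound addition, they were imaged on a CQ1 microscope at 37°C and 5% CO2 and gated by CellPathfinder machine learning into Hoechst high-intensity objects or normal cells, with normal cells split into healthy, pyknosed or fragmented nuclei and pyknosed cells into mitotic or apoptotic. Tubulin, mitochondrial-mass and membrane-permeability phenotypes are per cents of healthy-nucleus cells.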
# [1] = 12 h, 1 µM, compound concentration 1 uM, replicate 1
# [2] = 12 h, 1 µM, compound concentration 1 uM, replicate 2
# [3] = 12 h, 10 µM, compound concentration 10 uM, replicate 1
# [4] = 12 h, 10 µM, compound concentration 10 uM, replicate 2
# [5] = 24 h, 1 µM, compound concentration 1 uM, replicate 1
# [6] = 24 h, 1 µM, compound concentration 1 uM, replicate 2
# [7] = 24 h, 10 µM, compound concentration 10 uM, replicate 1
# [8] = 24 h, 10 µM, compound concentration 10 uM, replicate 2
# [9] = 48 h, 1 µM, compound concentration 1 uM, replicate 1
# [10] = 48 h, 1 µM, compound concentration 1 uM, replicate 2
# [11] = 48 h, 10 µM, compound concentration 10 uM, replicate 1
# [12] = 48 h, 10 µM, compound concentration 10 uM, replicate 2
compound,measurement,setting,value
Cc1nc(-c2ccc(-c3ccc(C(=O)N4CCc5cc6c(cc54)C4(CCN(C)CC4)CO6)cc3)c(C)c2)no1 [SB-224289],Population Apoptotic (%),[1],66%
same,Population Fragmented Nuclei (%),[1],35%
same,Population Healthy Nuclei (%),[1],33%
same,Population Hoechst High Intensity Objects (%),[1],7%
same,Population Membrane Permeable-Phenotype (%),[1],18%
same,Population Mitochondria Different-Phenotype (%),[1],25%
same,Population Mitotic Cells (%),[1],33%
same,Population Normal (%),[1],92%
same,Population Pyknosed Nuclei (%),[1],31%
same,Population Tubulin-Different-Phenotype (%),[1],75%
same,Total Cell Count,[1],188
same,Population Apoptotic (%),[2],28%
same,Population Fragmented Nuclei (%),[2],4%
same,Population Healthy Nuclei (%),[2],81%
same,Population Hoechst High Intensity Objects (%),[2],12%
same,Population Membrane Permeable-Phenotype (%),[2],10%
same,Population Mitochondria Different-Phenotype (%),[2],42%
same,Population Mitotic Cells (%),[2],71%
same,Population Normal (%),[2],87%
same,Population Pyknosed Nuclei (%),[2],14%
same,Population Tubulin-Different-Phenotype (%),[2],37%
same,Total Cell Count,[2],65
same,Population Apoptotic (%),[3],71%
same,Population Fragmented Nuclei (%),[3],34%
same,Population Healthy Nuclei (%),[3],40%
same,Population Hoechst High Intensity Objects (%),[3],15%
same,Population Membrane Permeable-Phenotype (%),[3],5%
same,Population Mitochondria Different-Phenotype (%),[3],62%
same,Population Mitotic Cells (%),[3],28%
same,Population Normal (%),[3],84%
same,Population Pyknosed Nuclei (%),[3],24%
same,Population Tubulin-Different-Phenotype (%),[3],89%
same,Total Cell Count,[3],213
same,Population Apoptotic (%),[4],63%
same,Population Fragmented Nuclei (%),[4],7%
same,Population Healthy Nuclei (%),[4],77%
same,Population Hoechst High Intensity Objects (%),[4],11%
same,Population Membrane Permeable-Phenotype (%),[4],54%
same,Population Mitochondria Different-Phenotype (%),[4],100%
same,Population Mitotic Cells (%),[4],36%
same,Population Normal (%),[4],88%
same,Population Pyknosed Nuclei (%),[4],15%
same,Population Tubulin-Different-Phenotype (%),[4],100%
same,Total Cell Count,[4],56
same,Population Apoptotic (%),[5],65%
same,Population Fragmented Nuclei (%),[5],32%
same,Population Healthy Nuclei (%),[5],41%
same,Population Hoechst High Intensity Objects (%),[5],14%
same,Population Membrane Permeable-Phenotype (%),[5],20%
same,Population Mitochondria Different-Phenotype (%),[5],27%
same,Population Mitotic Cells (%),[5],34%
same,Population Normal (%),[5],85%
same,Population Pyknosed Nuclei (%),[5],25%
same,Population Tubulin-Different-Phenotype (%),[5],79%
same,Total Cell Count,[5],202
same,Population Apoptotic (%),[6],0%
same,Population Fragmented Nuclei (%),[6],15%
same,Population Healthy Nuclei (%),[6],77%
same,Population Hoechst High Intensity Objects (%),[6],9%
same,Population Membrane Permeable-Phenotype (%),[6],6%
same,Population Mitochondria Different-Phenotype (%),[6],38%
same,Population Mitotic Cells (%),[6],100%
same,Population Normal (%),[6],90%
same,Population Pyknosed Nuclei (%),[6],7%
same,Population Tubulin-Different-Phenotype (%),[6],22%
same,Total Cell Count,[6],73
same,Population Apoptotic (%),[7],78%
same,Population Fragmented Nuclei (%),[7],35%
same,Population Healthy Nuclei (%),[7],25%
same,Population Hoechst High Intensity Objects (%),[7],17%
same,Population Membrane Permeable-Phenotype (%),[7],2%
same,Population Mitochondria Different-Phenotype (%),[7],61%
same,Population Mitotic Cells (%),[7],21%
same,Population Normal (%),[7],82%
same,Population Pyknosed Nuclei (%),[7],38%
same,Population Tubulin-Different-Phenotype (%),[7],66%
same,Total Cell Count,[7],186
same,Population Apoptotic (%),[8],76%
same,Population Fragmented Nuclei (%),[8],16%
same,Population Healthy Nuclei (%),[8],56%
same,Population Hoechst High Intensity Objects (%),[8],11%
same,Population Membrane Permeable-Phenotype (%),[8],86%
same,Population Mitochondria Different-Phenotype (%),[8],100%
same,Population Mitotic Cells (%),[8],23%
same,Population Normal (%),[8],88%
same,Population Pyknosed Nuclei (%),[8],26%
same,Population Tubulin-Different-Phenotype (%),[8],100%
same,Total Cell Count,[8],63
same,Population Apoptotic (%),[9],68%
same,Population Fragmented Nuclei (%),[9],44%
same,Population Healthy Nuclei (%),[9],46%
same,Population Hoechst High Intensity Objects (%),[9],21%
same,Population Membrane Permeable-Phenotype (%),[9],8%
same,Population Mitochondria Different-Phenotype (%),[9],6%
same,Population Mitotic Cells (%),[9],31%
same,Population Normal (%),[9],78%
same,Population Pyknosed Nuclei (%),[9],8%
same,Population Tubulin-Different-Phenotype (%),[9],50%
same,Total Cell Count,[9],277
same,Population Apoptotic (%),[10],0%
same,Population Fragmented Nuclei (%),[10],48%
same,Population Healthy Nuclei (%),[10],50%
same,Population Hoechst High Intensity Objects (%),[10],27%
same,Population Membrane Permeable-Phenotype (%),[10],12%
same,Population Mitochondria Different-Phenotype (%),[10],3%
same,Population Mitotic Cells (%),[10],100%
same,Population Normal (%),[10],72%
same,Population Pyknosed Nuclei (%),[10],0%
same,Population Tubulin-Different-Phenotype (%),[10],56%
same,Total Cell Count,[10],169
same,Population Apoptotic (%),[11],90%
same,Population Fragmented Nuclei (%),[11],46%
same,Population Healthy Nuclei (%),[11],21%
same,Population Hoechst High Intensity Objects (%),[11],33%
same,Population Membrane Permeable-Phenotype (%),[11],30%
same,Population Mitochondria Different-Phenotype (%),[11],50%
same,Population Mitotic Cells (%),[11],10%
same,Population Normal (%),[11],66%
same,Population Pyknosed Nuclei (%),[11],31%
same,Population Tubulin-Different-Phenotype (%),[11],85%
same,Total Cell Count,[11],142
same,Population Apoptotic (%),[12],100%
same,Population Fragmented Nuclei (%),[12],47%
same,Population Healthy Nuclei (%),[12],15%
same,Population Hoechst High Intensity Objects (%),[12],29%
same,Population Membrane Permeable-Phenotype (%),[12],14%
same,Population Mitochondria Different-Phenotype (%),[12],85%
same,Population Mitotic Cells (%),[12],0%
same,Population Normal (%),[12],70%
same,Population Pyknosed Nuclei (%),[12],36%
same,Population Tubulin-Different-Phenotype (%),[12],71%
same,Total Cell Count,[12],127
O=C(NCCN1CCOCC1)c1ccc2c(c1)C(=O)c1ccc(Nc3ccc(F)c(NC(=O)c4ccccc4)c3)cc1CC2 [FS-694],Population Apoptotic (%),[3],65% and 38%
same,Population Fragmented Nuclei (%),[3],35% and 51%
same,Population Healthy Nuclei (%),[3],49% and 32%
same,Population Mitotic Cells (%),[3],34% and 61%
same,Population Normal (%),[3],81% and 29%
same,Population Pyknosed Nuclei (%),[3],14%
same,Population Tubulin-Different-Phenotype (%),[3],20% and 24%
same,Total Cell Count,[3],371 and 970
same,Population Apoptotic (%),[4],72% and 68%
same,Population Fragmented Nuclei (%),[4],57%
same,Population Healthy Nuclei (%),[4],27% and 29%
same,Population Hoechst High Intensity Objects (%),[4],44% and 82%
same,Population Membrane Permeable-Phenotype (%),[4],21% and 20%
same,Population Mitochondria Different-Phenotype (%),[4],15% and 0%
same,Population Mitotic Cells (%),[4],27% and 31%
same,Population Pyknosed Nuclei (%),[4],15% and 13%
same,Population Apoptotic (%),[7],44% and 59%
same,Population Fragmented Nuclei (%),[7],50% and 35%
same,Population Healthy Nuclei (%),[7],36% and 50%
same,Population Membrane Permeable-Phenotype (%),[7],8%
same,Population Mitochondria Different-Phenotype (%),[7],13% and 7%
same,Population Mitotic Cells (%),[7],55% and 40%
same,Population Normal (%),[7],34% and 80%
same,Population Pyknosed Nuclei (%),[7],13% and 14%
same,Population Tubulin-Different-Phenotype (%),[7],25% and 24%
same,Total Cell Count,[7],927 and 391
same,Population Apoptotic (%),[8],80% and 55%
same,Population Fragmented Nuclei (%),[8],43% and 57%
same,Population Healthy Nuclei (%),[8],40% and 27%
same,Population Hoechst High Intensity Objects (%),[8],50% and 77%
same,Population Membrane Permeable-Phenotype (%),[8],16% and 15%
same,Population Mitochondria Different-Phenotype (%),[8],20% and 0%
same,Population Mitotic Cells (%),[8],20% and 44%
same,Population Normal (%),[8],50% and 22%
same,Population Pyknosed Nuclei (%),[8],16% and 15%
same,Population Tubulin-Different-Phenotype (%),[8],20% and 9%
